PAD4 inh = blocks human protein arginine deiminase 4. Q9UM07. recombinant PAD4, RCA probe fluorescence polarization. inhibition, % at 6.36 µM. 330,000 tested, 0.41% active;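 active = percent inhibition above a cutoff equal to the mean of all tested compounds plus 3 SD, cut at about 15% in these data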;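 note: 0% = PAD4 with RCA probe and DMSO and 100% = probe without PAD4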
SIAE inh = inhibitors of human sialic acid acetylesterase SIAE. SIAE FP-Rh probe binding, fluorescence polarization. inhibition, % at 9.66 µM. 370,000 tested, 0.69% active;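 active = inhibition above a cutoff: mean of compounds within the control limits plus 3 SD of those, cut at about 17% in these data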;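 note: 0% = plate median of compound wells and 100% = probe without SIAE protein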
Target sequence (Q9HAT2 whole entry, looked up): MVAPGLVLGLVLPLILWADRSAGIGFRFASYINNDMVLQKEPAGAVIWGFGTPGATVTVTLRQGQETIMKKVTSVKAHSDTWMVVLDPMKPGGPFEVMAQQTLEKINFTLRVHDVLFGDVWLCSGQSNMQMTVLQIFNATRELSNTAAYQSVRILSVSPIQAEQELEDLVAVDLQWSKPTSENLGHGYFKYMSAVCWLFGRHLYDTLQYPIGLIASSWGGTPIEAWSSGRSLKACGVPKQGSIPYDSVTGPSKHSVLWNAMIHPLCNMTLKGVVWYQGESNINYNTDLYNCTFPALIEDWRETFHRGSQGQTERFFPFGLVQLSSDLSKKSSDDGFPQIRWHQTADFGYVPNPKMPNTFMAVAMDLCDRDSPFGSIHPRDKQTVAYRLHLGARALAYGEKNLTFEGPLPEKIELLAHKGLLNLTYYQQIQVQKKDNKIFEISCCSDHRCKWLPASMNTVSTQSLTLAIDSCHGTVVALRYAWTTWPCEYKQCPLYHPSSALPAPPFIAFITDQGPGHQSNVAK
PRMT1 FP inh = PRMT1 (human) inhibition, primary screen; 370,000 tested, 1.3% active; recombinant PRMT1, activity-based probe fluorescence polarization; inhibition, % at 2.79 µM;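 active = inhibition above about 21% made by adding two undisclosed values, limit read from the data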
HTRA1 inh = inhibitors of human serine peptidase HTRA1; 340,000 tested, 0.5% active; recombinant HTRA1, FP-rhodamine activity-based probe, fluorescence polarization; Q92743; inhibition, % at 5.96 µM; AID 504803; in the data active = inhibition above about 36%;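 note: 0% = enzyme with DMSO and 100% = wells lacking enzyme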
mABHD4 FP = ABHD4 (mouse) inhibition, primary FP screen | inhibition, % at 8.92 µM | 370,000 tested, 0.54% active | purified mABHD4, FP-Rh probe fluorescence polarization | Q8VD66;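 active = inhibition exceeding the mean over every tested compound plus 3 SD, cut at about 30% in these data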;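 note: 0% = plate median of compound wells and 100% = S159A mutant with DMSO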
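system = mouse ABHD4 enzyme, wild type | medium = HEPES pH 7.0, NaCl, Pluronic buffer | also added = FP-Rh probe | incubation = Enzyme–compound pre-incubation 45 min, then probe 60 min, both 25 °C | technique = fluorescence polarization, excitation 525 nm, emission 598 nm, BODIPY TMR filters | controls = S159A mutant high control, sample median low control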
TCR-CD3 inh = inhibitors of human TCR-CD3 interaction | 360,000 tested, 0.37% active | inhibition, % at 9.4 µM | TAMRA-labeled TCR probe fluorescence, biochemical; in the data active = inhibition above about 19%;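 note: recombinant mutant TCR 2C K166C tagged with TAMRA read by polarization; 0% = receptor in buffer alone and 100% = receptor with positive control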
PRMT1 inh conf = PRMT1 (human) inhibition, FP confirmation; recombinant His-PRMT1, activity-based probe fluorescence polarization; inhibition, % at 2.79 µM; shares compounds with PRMT1 FP inh; AID 687036; 3,300 tested, 42% active;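 active = mean inhibition across replicates above the hit cutoff derived for the earlier primary screen, cut at about 22% in these data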
An asterisk follows results filed as active; . = not tested or not shown. Only some compounds are listed: those with a hit (about 2.9% of all), similar ones and a draw of the others.

SMILES | PAD4 inh | SIAE inh | PRMT1 FP inh | HTRA1 inh | mABHD4 FP | TCR-CD3 inh | PRMT1 inh conf
O=C1CC(=O)N(Cc2ccccc2)C(=S)N1 | -6 | -16 | 32* | -45 | -8 | 1 | 5
Cc1cc(/C=C2\C(=O)NC(=O)N(Cc3ccco3)C2=O)c(C)n1-c1ccc(O)cc1 | -4 | -6 | 29* | 10 | 5 | 8 | -5
COP(=O)(CC(=O)O)c1ccccc1 (stereo unspecified) | 3 | 0 | 1 | 4 | -6 | -5 | .
COc1ccc(/C=C2/C(=O)NC(=O)N(Cc3ccco3)C2=O)cc1 | -4 | . | . | . | . | . | .
CC[C@]12CCN(CC3(O)CC3)C(Cc3ccc(O)cc31)C2(C)C | . | 2 | -1 | . | 0 | 1 | .
C=C1C(=O)OC2CC(C)C3C=CC(=O)C3(C)C(O)C12 (stereo unspecified) | . | . | . | -5 | . | . | .
COC(=O)C1C(c2ccc(C)cc2)CC2CCC1N2C (stereo unspecified) | . | -1 | 1 | . | 3 | -4 | .
CCOC(=O)c1ccc(N=Cc2c(O)n(-c3ccc(OC)cc3)c(=S)[nH]c2=O)cc1 | -3 | -33 | 1 | -11 | 1 | -39 | .
CCOC(=O)c1c(/N=C/c2c(O)n(-c3ccccc3F)c(=S)[nH]c2=O)sc2c1CCCC2 | -8 | -44 | 42* | -28 | -11 | -46 | 15
O=C1CC(N2CCC(n3c(=O)[nH]c4ccccc43)CC2)C(=O)N1c1ccc(F)cc1 (stereo unspecified) | 0 | -7 | 45* | -2 | -7 | -4 | 3
C=C1C(=O)O[C@@H]2C[C@@H](C)[C@@H]3C=CC(=O)[C@@]3(C)[C@@H](OC(=O)CC(=O)O[C@H]3[C@@H]4C(=C)C(=O)O[C@@H]4C[C@@H](C)[C@@H]4C=CC(=O)[C@]43C)[C@H]12 | -12 | -2 | 29* | -24 | 1 | 3 | 26*
Cn1cccc1/C=C1\C(=O)NC(=O)N(Cc2ccco2)C1=O | . | 4 | 31* | 11 | 11 | 13 | 22*
Cc1ccc(/C=C2\C(=O)NC(=S)N(c3cccc(F)c3)C2=O)o1 | -18 | 3 | 29* | 15 | 14 | -27 | 57*
Cc1ccc(OC(=O)N(C)C[C@H]2OCc3cnnn3CCCC(=O)N([C@@H](C)CO)C[C@@H]2C)cc1 | . | 6 | 3 | . | 1 | 4 | .
O=P(Nc1ccccc1)(Nc1ccccc1)Oc1ccccc1 | -4 | -2 | -1 | -9 | -1 | 7 | .
O=P(Nc1ccccc1)(Oc1ccccc1)Oc1ccccc1 | 6 | 2 | 82* | -15 | -6 | 5 | 2
O=C(c1ccccc1)N1Cc2cc(Br)ccc2-n2nncc2C1 | . | -1 | -1 | . | 5 | 6 | .
CNc1cc(Cl)c2nonc2c1[N+](=O)[O-] | . | 4 | 57* | 0 | 2 | -5 | 25*
O=c1[nH]c2ccccc2n1C1CCN(CCCC(c2ccc(F)cc2)c2ccc(F)cc2)CC1 | -1 | 6 | -3 | -15 | 21 | 4 | .
COCCOC(=O)c1c(N)n(Cc2ccco2)c2nc3ccccc3nc12 | -20 | -5 | 30* | 8 | 5 | 3 | 11
CO[C@H]1C=CCCC=CC(=O)O[C@H]([C@H](C)C(=O)CCCC2CC(=O)NC(=O)C2)C(C)=C[C@@H](C)[C@@H]1O | . | -7 | -2 | . | 2 | 0 | .
CSc1ncc(/C=C2/C(=O)NC(=O)N(C)C2=O)cn1 | -5 | 6 | 9 | 6 | 4 | 4 | .
N#Cc1c(/N=C/c2c(O)n(Cc3ccco3)c(=O)[nH]c2=O)sc2c1CCCC2 | -1 | 4 | 26* | 0 | -14 | 8 | 6
CSc1ncc(/C=C2/C(=O)NC(=O)N(C3CCCCC3)C2=O)cn1 | -4 | 1 | 26* | -1 | 11 | 7 | 19
COC1CC=C2CCN3CCC4=C(CC(=O)OC4)C23C1 (stereo unspecified) | . | 0 | -4 | . | -6 | -2 | .
SMILES | PAD4 inh | SIAE inh | PRMT1 FP inh | HTRA1 inh | mABHD4 FP | TCR-CD3 inh | PRMT1 inh conf
Cc1ccc(S(=O)(=O)Oc2ccccc2C=C2C(=O)N(C)C(=O)N(C)C2=O)cc1 | 2 | 5 | 30* | -6 | -4 | -6 | -1
Cc1cc(N2CCNC[C@H]2C)ccc1N1CC[C@H](O)C1 | . | 6 | 41* | . | 20 | 8 | -2
COc1ccc(N2C(=O)/C(=C/c3ccc(C)o3)C(=O)NC2=S)cc1 | . | 7 | 11 | 8 | 9 | -1 | .
CC[C@@H](CO)NC(=O)[C@@H]1C=C2c3cccc4[nH]cc(c34)C[C@H]2N(C)C1 | . | 16 | 30* | 14 | 17 | 12 | 19
CCOC(=O)C1SC2(C(F)F)CC1(O)c1c(c(OC)c3occc3c1OC)O2 (stereo unspecified) | 1 | 3 | 29* | -1 | -4 | 10 | 15
CN1C2CCC1CC(OC(c1ccccc1)c1ccc(Cl)cc1)C2 (stereo unspecified) | . | 1 | -4 | . | 4 | -1 | .
C=CCN1C(=O)/C(=C/c2ccc3c(c2)CCCN3CCC)C(=O)NC1=S | -3 | -11 | 26* | -13 | -17 | -30 | 8
Cc1cc(/C=C2\C(=O)NC(=O)N(Cc3ccccc3)C2=O)c(C)n1-c1ccc(Cl)c(C(=O)O)c1 | -1 | -5 | 28* | 12 | 7 | 12 | 12
CCOC(=O)[C@]12Cc3cc(Cl)ccc3[C@H]1N(C1CCCCC1)C(=O)c1cc(OC)ccc12 | . | -6 | -2 | . | 5 | -3 | .
O=c1[nH]c(=O)n(C2CCCCC2)c(O)c1C1NCCc2ccccc21 (stereo unspecified) | -8 | -3 | 28* | 0 | 4 | -4 | 2
CCOC(=O)c1c(/N=C/c2c(O)n(-c3ccc(F)cc3)c(=S)[nH]c2=O)sc2c1CCCC2 | 2 | -7 | 27* | 5 | -1 | -11 | -8
Cc1cc(N2CCCCC2)ccc1C=C1C(=O)N(C)C(=S)N(C)C1=O | -10 | -17 | 29* | -7 | -25 | -17 | 22*
COc1ccc2c(c1)NP(=S)(c1ccccc1)N2C (stereo unspecified) | . | 5 | 33* | 7 | 11 | 2 | 2
CC(C)S(=O)(=O)N1Cc2ccc(Br)cc2-n2nncc2C1 | . | 1 | -1 | . | 3 | -1 | .
NC(=O)CSP(=O)(c1ccccc1)c1ccccc1 | 2 | 3 | 38* | -1 | 2 | 4 | 65*
Cc1ccc(OCCn2cccc2/C=C2/C(=O)NC(=O)N(Cc3ccco3)C2=O)cc1 | -7 | -5 | 32* | 8 | -8 | 2 | 12
CCCOc1ccccc1OCC(=O)N1CCN(CC(=O)N2CCOCC2)CC1 | . | -6 | -9 | 4 | 2 | 0 | .
C[C@H](NC(=O)OCc1ccccc1)C(=O)NC(Cc1ccccc1)P(=O)(Oc1ccccc1)Oc1ccccc1 (stereo partly specified) | . | 5 | -1 | . | -11 | . | .

Screening data deposited in PubChem BioAssay by The Scripps Research Institute Molecular Screening Center.
